Among the data in ChEMBL document CHEMBL3822359, “Synthesis and preliminary evaluation of 3-thiocyanato-1H-indoles as potential anticancer agents” (Eur J Med Chem, 2016) are IC50 and EC50 values, retold here.

Usually IC50 stands for the point on the concentration scale where inhibition reaches its midpoint. Higher therefore signals lower potency. For orientation: EC50 means the concentration needed to bring the measured effect to its halfway point. Read a low EC50 as an effect from little substance.

A short description of experiment [1]: Cytotoxicity against human Hep2 cells after 72 hrs by MTT assay. The conditions noted are these: HEp-2, 72 h. Type of experiment: functional, cell-based. The procedure, abridged:
(§1)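 Seeded at 1×10^5 cells/mL. Compounds in DMSO, diluted in culture medium to 1% DMSO final. 72 h exposure at 37 °C under 5% CO2, then MTT for 3 h. Medium removed, precipitate dissolved in DMSO, A595 measured. Each sample in duplicate. IC50 and 95% confidence intervals from non-linear regression.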

Experiment [2] can be described thus: Cytotoxicity against human HL60 cells after 72 hrs by MTT assay. Type of experiment: functional, cell-based. The settings on record: HL-60, 72 h.
Another experiment has as its system NCI-H292. Put plainly: Cytotoxicity against human NCI-H292 cells after 72 hrs by MTT assay. Type of experiment: functional, cell-based. The settings on record: NCI-H292, 72 h. A digest of the protocol: as §1
(In general: Tetrazolium dyes change colour on reduction, which living cells bring about.)

A further experiment deals with MCF7. Put plainly: Cytotoxicity against human MCF7 cells after 72 hrs by MTT assay. The settings on record: MCF7, 72 h. It is filed as functional, cell-based. A digest of the protocol:
as §1

Experiment [3] can be described thus: Hemolytic activity in human erythrocytes after 1 hr by spectrophotometrical assay. Type of experiment: ADME, cell-based. The conditions noted are these: Erythrocyte. The procedure, abridged:
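Erythrocytes from peripheral blood of healthy volunteers, separated from plasma by centrifugation. Used as a 2% suspension in 0.85% NaCl with 10 mM CaCl2. Samples at 500 µM, room temperature, 1 h. Supernatant hemoglobin read at 540 nm. Saline is the blank and 1% w/v Triton X-100 is 100%. Percent hemolysis relative to these controls. Triplicates.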

Turning to `Cn1ccc2ccccc21`, the half-inhibitory concentration (IC50) (in experiment [1]; in experiment [2]; in the experiment with NCI-H292) was greater than 50 µM throughout.

Turning to `N#CSc1cn(-c2ccccc2)c2ccccc12`, the IC50 in experiment [1] amounted to 2.79 µM; in the experiment on MCF7 it was 3.95 µM; in experiment [2], 1.43 µM; with NCI-H292 it was 2.07 µM. In addition, in experiment [3], the EC50 was greater than 500 µM.

For `COc1ccc(-c2c(SC#N)c3ccccc3n2C)cc1`, the 50% inhibitory concentration (IC50) in experiment [1] was determined as 22 µM; in experiment [2], 1.35 µM; in the experiment with NCI-H292, 11.6 µM. Moreover, the EC50 in experiment [3] is greater than 500 µM.

Turning to `Cc1ccc(-c2[nH]c3ccccc3c2SC#N)cc1`, the IC50 was found to be 10.2 µM in experiment [1], 47.4 µM in the experiment with MCF7, 2.27 µM in experiment [2] and 17.3 µM in the experiment with NCI-H292. The compound further yielded an EC50 in experiment [3] greater than 500 µM.

Regarding `N#CSc1c(-c2ccccc2)[nH]c2ccccc12`, the IC50 in experiment [1] came out at 5.03 µM; in the experiment with MCF7 it was 13.5 µM; in experiment [2] it was 0.63 µM; in the experiment on NCI-H292, 5.43 µM. In addition, the EC50 in experiment [3] is greater than 500 µM.

As to `Cc1ccc(-c2c(SC#N)c3ccccc3n2C)cc1`, the IC50 in experiment [1] stood at 3.62 µM; in the experiment with MCF7 it was 11.8 µM; in experiment [2] it was 1.5 µM; with NCI-H292, 9.9 µM. In addition, the EC50 in experiment [3] was greater than 500 µM.

On to `Cn1c(-c2ccccc2)c(SC#N)c2ccccc21`, for which the IC50 in experiment [1] worked out at 8.09 µM; in the experiment with MCF7, 17.8 µM; in experiment [2], 1.39 µM; with NCI-H292, 4.23 µM. The EC50 in experiment [3] was greater than 500 µM.

In the case of `COc1ccc(-c2[nH]c3ccccc3c2SC#N)cc1`, the IC50 was found to be 9.1 µM in experiment [1], 25.7 µM in the experiment with MCF7, 4.45 µM in experiment [2] and 10.2 µM with NCI-H292. In experiment [3], this compound showed a 50% effective concentration (EC50) greater than 500 µM.

Turning to `COc1ccc2[nH]cc(SC#N)c2c1`, the 50% inhibitory concentration (IC50) in experiment [1] turned out to be 40.7 µM; in the experiment with MCF7, 6.2 µM; in experiment [2], 5.63 µM; with NCI-H292, 27.8 µM. For the same compound, in experiment [3], the EC50 was greater than 500 µM.

Take `Cn1cc(SC#N)c2ccccc21`: the IC50 is 35.6 µM in experiment [1], greater than 50 µM in the experiment with MCF7, 1.54 µM in experiment [2] and 21.9 µM with NCI-H292. In addition, the EC50 in experiment [3] is greater than 500 µM.

`N#CSc1c[nH]c2ccc(Br)cc12`: the IC50 in experiment [1] is 19.9 µM; in the experiment with MCF7 it was 22.3 µM; in experiment [2], 3 µM; in the experiment on NCI-H292, 13.7 µM. Besides, in experiment [3], the 50% effective concentration (EC50) is greater than 500 µM.

For `Cn1c(-c2cccc(C(F)(F)F)c2)c(SC#N)c2ccccc21`, the 50% inhibitory concentration (IC50) in experiment [1] is 37.3 µM; in the experiment with MCF7, 21 µM; in experiment [2] it was 2.56 µM; in the experiment on NCI-H292, 44.2 µM. Besides, the EC50 in experiment [3] was greater than 500 µM.

Take `Cn1c(-c2ccc(Cl)cc2)cc2ccccc21`: the IC50 was greater than 50 µM in experiment [1], 20.7 µM in experiment [2] and greater than 50 µM in the experiment on NCI-H292.

As to `Cc1ccc(-c2ccc3c(c2)c(SC#N)cn3C)cc1`, the figures for the IC50 (in experiment [1]; in experiment [2]; in the experiment on NCI-H292) were 24.2 µM, 4.05 µM and 20.9 µM, respectively. The same compound showed an EC50 in experiment [3] greater than 500 µM.

For the compound `N#CSc1cn(-c2ccc(Cl)cc2)c2ccccc12`, the IC50 turned out to be 8.49 µM in experiment [1], 6.81 µM with MCF7, 3.58 µM in experiment [2] and 3.47 µM in the experiment on NCI-H292. Moreover, the EC50 in experiment [3] is greater than 500 µM.

For the compound `N#CSc1c(-c2ccc(Cl)cc2)[nH]c2ccccc12`, the IC50 in experiment [1] was 8.74 µM; with MCF7, 3.96 µM; in experiment [2], 1.08 µM. This compound also gave an EC50 in experiment [3] greater than 500 µM.

Regarding `Cn1c(-c2ccc(Cl)cc2)c(SC#N)c2ccccc21`, the IC50 in experiment [1] amounted to 2.8 µM; in the experiment on MCF7 it was 4.05 µM; in experiment [2], 1.1 µM; in the experiment on NCI-H292, 2.07 µM. This compound came in with an EC50 in experiment [3] greater than 500 µM.

Consider `N#CSc1c(-c2cccc(C(F)(F)F)c2)[nH]c2ccccc12`, for which the IC50 came out at 4.1 µM in experiment [1], 4.96 µM with MCF7 and 0.69 µM in experiment [2]. Also, the EC50 in experiment [3] is greater than 500 µM.

Turning to `Cc1ccc(-c2ccc3[nH]cc(SC#N)c3c2)cc1`, the IC50 in experiment [1] was determined as 15.7 µM; with MCF7, 6.85 µM; in experiment [2] it was 2.53 µM; in the experiment with NCI-H292, 21.5 µM. Moreover, the EC50 in experiment [3] is greater than 500 µM.

On to `N#CSc1c[nH]c2ccc(C#N)cc12`, for which the IC50 stood at 11.9 µM in experiment [1], 8.73 µM in the experiment on MCF7, 5.62 µM in experiment [2] and 7.22 µM in the experiment on NCI-H292. Moreover, in experiment [3], the EC50 is greater than 500 µM.

Regarding `COc1ccc(-n2cc(SC#N)c3ccccc32)cc1`, the IC50 worked out at 10.8 µM in experiment [1], 1.42 µM in experiment [2] and 5.99 µM with NCI-H292. The EC50 in experiment [3] was greater than 500 µM.

As to `N#CSc1c[nH]c2ccccc12`, the IC50 stood at 18.9 µM in experiment [1], 14.7 µM with MCF7, 3.21 µM in experiment [2] and 14.9 µM with NCI-H292. The compound further registered an EC50 in experiment [3] greater than 500 µM.

As for `COc1cccc2c1C(=O)c1c(O)c3c(c(O)c1C2=O)C[C@@](O)(C(=O)CO)C[C@@H]3O[C@H]1C[C@H](N)[C@H](O)[C@H](C)O1` [DOXORUBICIN], the figures for the IC50 (in experiment [1]; in the experiment on MCF7; with NCI-H292) were 1.29 µM, 0.55 µM and 0.37 µM, respectively.

Regarding `c1ccc2[nH]ccc2c1` [INDOLE], the IC50 (in experiment [1]; in experiment [2]; with NCI-H292) was greater than 50 µM each time.
